Active and inactive are the calls of the source. No cut-off for these calls is given here. Numbered stars: 1 amine (or outer) side, 2 acyl side, 3 side chain; on linkers, the order of the positions; unused ones are H or OH. Bridge positions count the residues as written; N and C are the ends. Square brackets hold non-standard residues; d marks the D form. Peptide text beside a SMILES is read from it. Adda = CO[C@@H](Cc1ccccc1)[C@@H](C)/C=C(C)/C=C/[C@H](N[*:1])[C@H](C)C(=O)[*:2]; dAsp(3S-Me) = C[C@H](C(=O)[*:3])[C@@H](N[*:1])C(=O)[*:2]; d(γGlu) = O=C(O)[C@@H](CCC(=O)[*:2])N[*:1]; NMeDha = C=C(NC)C(=O)O
Key:
[1] = Inhibition of PP2A using p-NPP as substrate pretreated for 1 hr by spectrophotometry
[2] = Reversible inhibition of PP2A using p-NPP as substrate assessed as recovery of enzyme activity at 100 uM pretreated for […] followed by 4 hrs dialysis by spectrophotometry relative to control; set-up: scale not given: the % may be the effect or the level left
Outline: (§1)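 PP2A (0.07 U) was mixed 1:1 by volume with inhibitor solutions in 5% MeOH/H2O (20–100 µM before mixing) at 37 °C; controls got 5% MeOH/H2O alone. Buffer: 50 mM Tris, 2 mM MnCl2, 1.1 mM EDTA, 1.3 mM DTT, 0.125 mg/mL BSA. Samples were dialysed against buffer for 4 h at 5–7 °C, then given p-NPP (7.8 mM final) for 2 h at 37 °C; A405 read against control.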

[3] = Inhibition of protein phosphatase 1
[4] = Irreversible inhibition of PP2A using p-NPP as substrate assessed as recovery of enzyme activity pretreated for 1 hr followed by 4 hrs dialysis by spectrophotometry; outline: as §1
[5] = Reversible inhibition of PP2A using p-NPP as substrate assessed as recovery of enzyme activity at 80 uM […] followed by 4 hrs dialysis by spectrophotometry relative to control; set-up: scale not given: the % may be the effect or the level left

| SMILES | IC50 [1] [nM] | Activity [2] [%] | inhibition [3] | inhibition [4] | inhibition [1] | Activity [5] [%] |
| --- | --- | --- | --- | --- | --- | --- |
| C=C1[C@@H](O)[C@@H]2O[C@]3(CC[C@H](/C=C/[C@@H](C)[C@@H]4CC(CO)=C[C@@]5(O[C@H](C[C@@](C)(O)C(=O)O)CC[C@H]5O)O4)O3)CC[C@H]2O[C@@H]1[C@@H](O)C[C@H](C)[C@H]1O[C@@]2(CCCCO2)CC[C@H]1C | 1.34 | 113 | Active | – | – | – |
| C=C1C(=O)N[C@H](C)C(=O)N[C@@H](CC(C)C)C(=O)N[C@@H](C(=O)O)[C@H](C)C(=O)N[C@@H](CCCNC(=N)N)C(=O)N[C@@H](/C=C/C(C)=C/[C@H](C)[C@H](Cc2ccccc2)OC)[C@H](C)C(=O)N[C@@H](C(=O)O)CCC(=O)N1C (R[Adda][d(γGlu)][NMeDha][dA]L[dAsp(3S-Me)]-OH; lactam N-7) | – | – | – | Active | – | – |
| C=C1[C@@H](O)[C@@H]2O[C@]3(CC[C@H](/C=C/[C@@H](C)[C@@H]4CC(C)=C[C@@]5(O[C@H](C[C@@](C)(O)C(=O)O)CC[C@H]5O)O4)O3)CC[C@H]2O[C@@H]1[C@@H](O)C[C@H](C)[C@H]1O[C@]2(CC[C@H]1C)CC(O)CCO2 (stereo partly specified) | 0.94 | – | Active | – | – | – |
| C=C1[C@@H](O)[C@@H]2O[C@]3(CC[C@H](/C=C/[C@@H](C)[C@@H]4CC(C)=C[C@@]5(O[C@H](C[C@@](C)(O)C(=O)O)CC[C@H]5O)O4)O3)CC[C@H]2O[C@@H]1[C@@H](O)C[C@H](C)[C@H]1O[C@@]2(CCCCO2)CC[C@H]1C | – | – | Active | – | Active | – |
| C=C1[C@@H](O)[C@@H]2O[C@]3(CC[C@H](/C=C/[C@@H](C)[C@@H]4CC(C=O)=C[C@@]5(O[C@H](C[C@@](C)(O)C(=O)O)CC[C@H]5O)O4)O3)CC[C@H]2O[C@@H]1[C@@H](O)C[C@H](C)[C@H]1O[C@@]2(CCCCO2)CC[C@H]1C | 3.98 | – | Active | – | – | 117 |

Source: ChEMBL document CHEMBL2034894, “The structures of three metabolites of the algal hepatotoxin okadaic acid produced by oxidation with human cytochrome P450” (Bioorg Med Chem, 2012)
